This passage reports viability, differential viability (reversal) and inhibition results from PubChem BioAssay.

A short description of experiment [1]: SK-BR-3 cell growth inhibitors, pilot screen, 24 h, human (AID 572;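 active = viability at or below 10% of carrier control in both of two separate runs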;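 also: compound exposure lasted between 18 and 24 h rather than exactly 24 h; 100% = carrier-treated control wells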). Conditions: SK-BR-3 viability, CellTiter-Glo luminescence, at 10 µM, stronger effect = lower value. In general terms: ATP-based viability assays read luminescence as a measure of living cells.
A short description of experiment [2]: HUVEC growth inhibition – cell-based, human, primary screen (AID 575;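 active = viability at or below 30% in both replicate assays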;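 also: 100% = median of untreated cell wells with 0.1% DMSO on each plate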). Conditions: HUVEC proliferation, CellTiter-Glo luminescence, 72 h; at 10 µM; stronger effect = lower value. Put shortly:
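System – primary HUVEC, no more than 12 passages · Medium – Low-serum (2% FBS) EBM, supplemented · Times – 72 h exposure, 37 °C, 5% CO2, 30 min RT equilibration · Measured by – luminescent ATP assay · Read-out – % viability relative to median vehicle-well signal on each plate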

Experiment [3] in a line: growth inhibitors of H69AR lung tumor, primary screen, human, duplicate replicates (AID 580;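 active = viability at or under a set limit in both replicates, limit being median viability minus 3 SD, cut at about 48% in these data, passing the limit was not always enough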;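 also: 100% = mean luminescence of untreated wells and 0% = no signal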). Conditions: H69AR lung tumor cells viability, ATP luminescence, 72 h; at 10 µM; stronger effect = lower value.
The nature of experiment [4]: reversal of MRP1-mediated doxorubicin resistance, pilot screen, H69AR cells, doxorubicin co-treatment (AID 601;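 active = viability loss from added drug above about 55%, and viability with drug at most 40%, in both replicates, limit read from the data, passing the limit was not always enough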). To be noted: CellTiter-Glo, 72 h, at 10 µM; for differential viability (reversal): stronger effect = higher value.
The nature of experiment [5]: 384-well plate pilot, post-Golgi transport modulator project, inhibition of yeast transport mutant growth (AID 636; in the data active = inhibition above about 31%). To be noted: absorbance 615 nm, about 18 h, stronger effect = higher value.
The nature of experiment [6]: growth suppression of yeast trafficking mutant, preliminary HTS, modulators of trafficking downstream of Golgi apparatus project, 1536-format plate, OD 615 nm (AID 637). To be noted: yeast transport mutant growth, absorbance 615 nm, 18 h; stronger effect = higher value.
The mark [7] stands for this setting: H69AR cells + 2 uM doxorubicin, measured here: viability with 2 uM doxorubicin, stronger effect = lower value.
The mark [8] stands for this setting: H69AR cells, compound alone cytotoxicity.

Calls of active or inactive are those of the source. Rule as the data show it, unless noted: active = inhibition above about 30%; inactive = the rest.

The term viability denotes a read-out of living cells in per cent, often relative to untreated cells. The term inhibition denotes the drop in the measured response relative to a control, in per cent. Turning to `CC(C)Oc1ccc2c(=O)c(-c3ccccc3)coc2c1`, the viability was 121% (inactive) in experiment [1]; 87% (inactive) in experiment [2]; 89.7% (inactive) in experiment [3]; 82.8% in experiment [4] (setting [7]); 89.7% in experiment [4] (setting [8]). In experiment [4] (H69AR cells + 2 uM doxorubicin), the differential viability (reversal) was 6.81% (inactive). The inhibition in experiment [5] is -1.04% (inactive); in experiment [6] it was -0.17% (inactive).
Take `Cc1ccc(-n2c(C)cc3c2CCCC3=O)cc1`: the viability in experiment [1] is 113% (inactive); in experiment [2] it was 112% (inactive); in experiment [3], 93.3% (inactive); in experiment [4] (setting [7]), 94.1%; in experiment [4] (setting [8]), 93.3%. In addition, the differential viability (reversal) in experiment [4] (H69AR cells + 2 uM doxorubicin) is -0.79% (inactive). The inhibition in experiment [5] was -9.07% (inactive); in experiment [6], -3.09% (inactive).
In the case of `CN=c1sc2ccccc2n1CC(O)COCc1ccco1` (stereo unspecified), the viability in experiment [1] is 107% (inactive); in experiment [2], 86.6% (inactive); in experiment [3], 98.4% (inactive); in experiment [4] (setting [7]) it was 87.5%; in experiment [4] (setting [8]), 98.4%. The differential viability (reversal) in experiment [4] (H69AR cells + 2 uM doxorubicin) is 10.8% (inactive). For the same molecule, the inhibition in experiment [5] is -8.49% (inactive); in experiment [6] it was 1.94% (inactive).
On to `Cc1ccc(Cn2ccc(NC(=O)c3cc(-c4cccs4)on3)n2)cc1`, for which the viability in experiment [1] is 96% (inactive); in experiment [2], 48.7% (inactive); in experiment [3], 82.9% (inactive); in experiment [4] (setting [7]), 82.8%; in experiment [4] (setting [8]) it was 82.9%. Besides, in experiment [4] (H69AR cells + 2 uM doxorubicin), the differential viability (reversal) is 0.115% (inactive). Further, the inhibition in experiment [5] was -2.6% (inactive); in experiment [6] it was -2.46% (inactive).
As to `C1CNCCNCCNCCN1`, the viability in experiment [1] is 101% (inactive); in experiment [2] it was 113% (inactive); in experiment [3], 95.7% (inactive); in experiment [4] (setting [7]), 95.5%; in experiment [4] (setting [8]), 95.7%. In addition, the differential viability (reversal) in experiment [4] (H69AR cells + 2 uM doxorubicin) is 0.16% (inactive). Also, the values for the inhibition in experiment [5] and in experiment [6] were -0.26% (inactive) and 2.83% (inactive), respectively.
Take `CCc1c(C)nc2ncnn2c1N1CCC(C(=O)NCc2cccc(OC)c2)CC1`: the viability in experiment [1] was 134% (inactive); in experiment [2], 85.8% (inactive); in experiment [3] it was 89.9% (inactive); in experiment [4] (setting [7]), 99.7%; in experiment [4] (setting [8]) it was 89.9%. In addition, the differential viability (reversal) in experiment [4] (H69AR cells + 2 uM doxorubicin) was -9.81% (inactive). The values for the inhibition in experiment [5] and in experiment [6] were -3.7% (inactive) and -1.29% (inactive), respectively.
Take `CC(=O)c1ccccc1NS(=O)(=O)c1c(C)nn(-c2ccccc2)c1C`: the viability is 99% (inactive) in experiment [1]; 77.6% (inactive) in experiment [2]; 88.3% (inactive) in experiment [3]; 93.3% in experiment [4] (setting [7]); 88.3% in experiment [4] (setting [8]). For the same molecule, the differential viability (reversal) in experiment [4] (H69AR cells + 2 uM doxorubicin) was -5% (inactive). In addition, the figures for the inhibition in experiment [5] and in experiment [6] were -3.11% (inactive) and -4.55% (inactive), respectively.
Consider `O=S(=O)(c1cccc(S(=O)(=O)N2CCC(N3CCCCC3)CC2)c1)N1CCOCC1`, for which the viability in experiment [1] was 103% (inactive); in experiment [2], 98.9% (inactive); in experiment [3] it was 93.6% (inactive); in experiment [4] (setting [7]) it was 84.2%; in experiment [4] (setting [8]) it was 93.6%. Moreover, the differential viability (reversal) in experiment [4] (H69AR cells + 2 uM doxorubicin) was 9.45% (inactive). In addition, the inhibition is -0.78% (inactive) in experiment [5] and -2.95% (inactive) in experiment [6].
In the case of `N#CC1=C(N)Oc2c(ccc3cccnc23)C1c1cccnc1` (stereo unspecified), the viability in experiment [1] was 111% (inactive); in experiment [2], 60% (inactive); in experiment [3] it was 15.1% (active); in experiment [4] (setting [7]), 26%; in experiment [4] (setting [8]), 15.1%. For the same molecule, the differential viability (reversal) in experiment [4] (H69AR cells + 2 uM doxorubicin) is -10.9% (inactive). Also, the inhibition is -7.53% (inactive) in experiment [5] and 5% (inactive) in experiment [6].
Turning to `Cc1ccc(F)cc1NC(=O)c1cccc2nccnc12`, the viability was 91.5% (inactive) in experiment [1]; 76.5% (inactive) in experiment [2]; 91.1% (inactive) in experiment [3]; 84.3% in experiment [4] (setting [7]); 91.1% in experiment [4] (setting [8]). The differential viability (reversal) in experiment [4] (H69AR cells + 2 uM doxorubicin) is 6.75% (inactive). Besides, the inhibition was -1.2% (inactive) in experiment [5] and 0.48% (inactive) in experiment [6].
In the case of `CC(=O)OCC(=O)[C@H]1CC[C@H]2[C@@H]3CC=C4C[C@@H](O)CC[C@]4(C)[C@H]3CC[C@]12C`, the viability in experiment [1] was 87% (inactive); in experiment [2], 44.3% (inactive); in experiment [3] it was 96.8% (inactive); in experiment [4] (setting [7]), 92.3%; in experiment [4] (setting [8]), 96.8%. For the same molecule, the differential viability (reversal) in experiment [4] (H69AR cells + 2 uM doxorubicin) was 4.54% (inactive). Further, the figures for the inhibition in experiment [5] and in experiment [6] were -0.65% (inactive) and 44.5% (active), respectively.
For `Cc1sc2nc3n(c(=O)c2c1C)NC(=O)CC3`, the viability was 104% (inactive) in experiment [1]; 86.3% (inactive) in experiment [2]; 94% (inactive) in experiment [3]; 88.4% in experiment [4] (setting [7]); 94% in experiment [4] (setting [8]). Moreover, the differential viability (reversal) in experiment [4] (H69AR cells + 2 uM doxorubicin) was 5.63% (inactive). Moreover, the inhibition in experiment [5] is -4.79% (inactive); in experiment [6], 1.82% (inactive).
